What was measured:
U2OS = experiment: Multiplex assay against U2OS; format: toxicity, cell-based; settings: human
Outline: (§1)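 Per cents of healthy-nucleus cells form the tubulin, mitochondrial-mass and membrane-permeability phenotype values. Live cells were stained at seeding with Hoechst33342, BioTracker Green Microtubule Cytoskeleton Dye, MitoTracker Red and Annexin V Alexa Fluor 680. After compound addition they were imaged on a CQ1 microscope at 37°C and 5% CO2, and CellPathfinder machine-learning gating split them into Hoechst high-intensity objects or normal cells, normal cells into healthy, pyknosed or fragmented nuclei, and pyknosed cells into mitotic or apoptotic.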

Fibroblast = experiment: Multiplex assay against human fibroblast; format: toxicity, cell-based; outline: as §1
[1] = 12 h, 1 µM, compound concentration 1 uM, replicate 1
[2] = 12 h, 1 µM, compound concentration 1 uM, replicate 2
[3] = 12 h, 10 µM, compound concentration 10 uM, replicate 1
[4] = 12 h, 10 µM, compound concentration 10 uM, replicate 2
[5] = 24 h, 1 µM, compound concentration 1 uM, replicate 1
[6] = 24 h, 1 µM, compound concentration 1 uM, replicate 2
[7] = 24 h, 10 µM, compound concentration 10 uM, replicate 1
[8] = 24 h, 10 µM, compound concentration 10 uM, replicate 2
[9] = 48 h, 1 µM, compound concentration 1 uM, replicate 1
[10] = 48 h, 1 µM, compound concentration 1 uM, replicate 2
[11] = 48 h, 10 µM, compound concentration 10 uM, replicate 1
[12] = 48 h, 10 µM, compound concentration 10 uM, replicate 2

## CC(C)C[C@H](NC(=O)[C@H](Cc1ccccc1)NC(=O)CNC(=O)CNC(=O)[C@@H](N)Cc1ccc(O)cc1)C(=O)O [ENKEPHALIN]
U2OS; [1]
  Population Healthy Nuclei (%): 77%
  Population Pyknosed Nuclei (%): 10%
  Population Tubulin-Different-Phenotype (%): 9%
  Total Cell Count: 216
U2OS; [2]
  Population Healthy Nuclei (%): 82%
  Population Pyknosed Nuclei (%): 5%
  Population Tubulin-Different-Phenotype (%): 34%
  Total Cell Count: 70
U2OS; [3]
  Population Healthy Nuclei (%): 78%
  Population Pyknosed Nuclei (%): 11%
  Population Tubulin-Different-Phenotype (%): 9%
  Total Cell Count: 148
U2OS; [4]
  Population Healthy Nuclei (%): 86%
  Population Tubulin-Different-Phenotype (%): 11%
  Total Cell Count: 62
U2OS; [5]
  Population Healthy Nuclei (%): 82%
  Population Pyknosed Nuclei (%): 9%
  Population Tubulin-Different-Phenotype (%): 9%
  Total Cell Count: 218
U2OS; [6]
  Population Healthy Nuclei (%): 84%
  Population Pyknosed Nuclei (%): 5%
  Population Tubulin-Different-Phenotype (%): 31%
  Total Cell Count: 68
U2OS; [7]
  Population Healthy Nuclei (%): 80%
  Population Pyknosed Nuclei (%): 10%
  Total Cell Count: 174
U2OS; [8]
  Population Healthy Nuclei (%): 86%
  Population Pyknosed Nuclei (%): 7%
  Population Tubulin-Different-Phenotype (%): 15%
  Total Cell Count: 86
U2OS; [9]
  Population Healthy Nuclei (%): 87%
  Population Pyknosed Nuclei (%): 7%
  Total Cell Count: 229
U2OS; [10]
  Population Healthy Nuclei (%): 92%
  Population Tubulin-Different-Phenotype (%): 31%
  Total Cell Count: 80
U2OS; [11]
  Population Healthy Nuclei (%): 84%
  Population Pyknosed Nuclei (%): 8%
  Population Tubulin-Different-Phenotype (%): 5%
  Total Cell Count: 251
U2OS; [12]
  Population Healthy Nuclei (%): 85%
  Population Pyknosed Nuclei (%): 6%
  Population Tubulin-Different-Phenotype (%): 15%
  Total Cell Count: 131
Fibroblast; [1]
  Population Apoptotic (%): 68%
  Population Healthy Nuclei (%): 53%
  Population Membrane Permeable-Phenotype (%): 26%
  Population Mitotic Cells (%): 31%
  Population Pyknosed Nuclei (%): 20%
  Population Tubulin-Different-Phenotype (%): 57%
  Total Cell Count: 95
Fibroblast; [2]
  Population Healthy Nuclei (%): 82%
  Population Pyknosed Nuclei (%): 5%
  Population Tubulin-Different-Phenotype (%): 34%
  Total Cell Count: 70
Fibroblast; [3]
  Population Apoptotic (%): 76%
  Population Healthy Nuclei (%): 39%
  Population Membrane Permeable-Phenotype (%): 27%
  Population Mitotic Cells (%): 23%
  Population Pyknosed Nuclei (%): 32%
  Total Cell Count: 130
Fibroblast; [4]
  Population Healthy Nuclei (%): 86%
  Population Tubulin-Different-Phenotype (%): 11%
  Total Cell Count: 62
Fibroblast; [5]
  Population Healthy Nuclei (%): 47%
  Population Membrane Permeable-Phenotype (%): 23%
  Population Pyknosed Nuclei (%): 26%
  Population Tubulin-Different-Phenotype (%): 34%
  Total Cell Count: 111
Fibroblast; [6]
  Population Healthy Nuclei (%): 84%
  Population Pyknosed Nuclei (%): 5%
  Population Tubulin-Different-Phenotype (%): 31%
  Total Cell Count: 68
Fibroblast; [7]
  Population Apoptotic (%): 60%
  Population Healthy Nuclei (%): 52%
  Population Membrane Permeable-Phenotype (%): 35%
  Population Mitotic Cells (%): 40%
  Population Pyknosed Nuclei (%): 22%
  Total Cell Count: 129
Fibroblast; [8]
  Population Healthy Nuclei (%): 86%
  Population Pyknosed Nuclei (%): 7%
  Population Tubulin-Different-Phenotype (%): 15%
  Total Cell Count: 86
Fibroblast; [9]
  Population Apoptotic (%): 63%
  Population Healthy Nuclei (%): 45%
  Population Membrane Permeable-Phenotype (%): 15%
  Population Pyknosed Nuclei (%): 22%

— ChEMBL document CHEMBL4689842, “EUbOPEN Chemogenomics Library wave 1” (2021)
